Consider 13 molecules from ChEMBL document CHEMBL1136250, “N1-benzenesulfonylgramine and N1-benzenesulfonylskatole: novel 5-HT6 receptor ligand templates” (Bioorg Med Chem Lett, 2003).

A word on the Ki: it is a dissociation constant, usually derived from enzyme kinetics or from competition with a known ligand. What is called pA2 is the negative logarithm of the molar antagonist concentration that doubles the agonist concentration needed for the same response. High values mean a more potent antagonist, low ones a weaker antagonist. Broadly, the IC50 is the concentration at which inhibition is half-maximal.

For one assay, the target named is 5-hydroxytryptamine receptor 6 (Homo sapiens, UniProt P50406). Nature of the assay: Binding affinity towards human 5-hydroxytryptamine 6 receptor.
5-hydroxytryptamine receptor 6, sequence (P50406 whole entry): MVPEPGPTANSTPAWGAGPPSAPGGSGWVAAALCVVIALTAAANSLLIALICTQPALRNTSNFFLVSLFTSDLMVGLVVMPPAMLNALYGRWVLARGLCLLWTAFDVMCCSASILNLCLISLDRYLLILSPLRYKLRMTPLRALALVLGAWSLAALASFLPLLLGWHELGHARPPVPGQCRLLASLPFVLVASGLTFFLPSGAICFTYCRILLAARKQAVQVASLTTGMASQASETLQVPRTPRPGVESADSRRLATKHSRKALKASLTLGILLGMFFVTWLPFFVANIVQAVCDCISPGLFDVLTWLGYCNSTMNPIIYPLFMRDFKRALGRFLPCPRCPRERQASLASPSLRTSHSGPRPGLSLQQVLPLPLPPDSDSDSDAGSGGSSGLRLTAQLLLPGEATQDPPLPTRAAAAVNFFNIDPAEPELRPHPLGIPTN
Details: not given
The method in brief: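 Competition binding with [3H]LSD (1 nM final), 90 min at room temperature in 50 mM Tris–Cl, 10 mM MgCl2, 0.1 mM EDTA, pH 7.40; clozapine defines non-specific binding. Test agent 1–10,000 nM; Ki by LIGAND fitting, triplicate determinations.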
The molecule `COc1ccc2c(c1)c(CCN(C)Cc1ccccc1)cn2S(=O)(=O)c1ccc(N)cc1` yielded a Ki of 0.003 µM. Same read-out and setting: in the case of `CCN(CC)CCc1cn(S(=O)(=O)c2ccc(NC(C)=O)cc2)c2ccc(OC)cc12` it was 0.23 µM. The same measure, in the same setting: in the case of `CCN(CC)CCc1cn(S(=O)(=O)c2ccc(NC(C)=O)cc2)c2ccccc12` it was 0.09 µM; in that of `CCN(CC)CCc1cn(S(=O)(=O)c2ccc(N)cc2)c2ccccc12`, 0.0006 µM. In the case of `CNCCc1cn(S(=O)(=O)c2ccccc2)c2ccc(OC)cc12`, affinity was put at a Ki of 0.023 µM. Still for that read-out and setting: in the case of `CN(C)CCc1cn(S(=O)(=O)c2ccccc2)c2ccc(O)cc12` it was 0.028 µM; in that of `CCN(CC)CCc1cn(S(=O)(=O)c2ccc(N)cc2)c2ccc(OC)cc12`, 0.0006 µM. In the case of `CC(=O)Nc1ccc(S(=O)(=O)n2cc(CCN(C)C)c3ccccc32)cc1`, the Ki turned out to be 0.027 µM. Still for that read-out and setting: in the case of `CCN(CC)CCc1cn(S(=O)(=O)c2ccccc2)c2ccc(OC)cc12` it was 0.0062 µM. Same read-out and setting: in the case of `COc1ccc2c(c1)c(CCN(C)Cc1ccccc1)cn2S(=O)(=O)c1ccccc1` it was 0.043 µM; in that of `COc1ccc2c(c1)c(CCN(C)C)cn2S(=O)(=O)c1ccc(NC(C)=O)cc1`, 0.034 µM.

System in the next assay: not listed separately
Description: pA2 value was determined.
Details: not given
For `Cc1cn(S(=O)(=O)c2ccc(N)cc2)c2ccccc12`, the pA2 was found to be 7.

The subject of another assay is HEK293. Nature of the assay: Inhibition of 5-HT stimulated cAMP production in HEK-5-HT6 cells. The following applies: Homo sapiens. In kind it is functional, cell-based. The method, boiled down: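 HEK cells expressing 5-HT6 receptors; the compound was tested alone for agonist-induced cAMP production, and against 5-HT-stimulated cAMP production. IC50 was calculated for inhibition of the 5-HT-stimulated cAMP response.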
A general note: cAMP levels reflect the balance of adenylyl cyclase and phosphodiesterase activity.
Molecule `Cc1cn(S(=O)(=O)c2ccc(N)cc2)c2ccccc12` showed an IC50 of 0.32 µM. The molecule `CN(C)Cc1cn(S(=O)(=O)c2ccccc2)c2ccccc12` returned an IC50 of 0.88 µM.
